Measurements as given in article PMC9444042 (Neurotoxicology, 2021).
Entries after “also recorded” stand apart in the source; their conditions may differ. Where two headings read alike, the source gives them in different places.

Experiments:
[1] = test system: iPSC-derived human spinal motor neurons; assay type: cell-based
[2] = test system: iPSC-derived human cortical glutamatergic neurons; assay type: cell-based
[3] = test system: GFP-labeled iPSC-derived human neurons; assay type: cell-based
LUHMES = conditions: NeuriTox test, IC50 (viability/neurite area) ratio ≥4; ref Delp et al., 2018; cited from earlier work
[4] = test system: iPSC-derived human spinal motor neurons; assay: Cell viability / cytotoxicity; assay type: cell-based
Summary of the method: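 GFP-expressing iPSC-derived motor neurons were seeded at 800 cells/well on PDL-coated 1536-well plates and grown 40 h at 37 °C. Test compound was then added at 11 concentrations (1.56 nM–92 μM, 1:3) and exposed 24 and 48 h. Cells were counted as number of objects from GFP high-content images (488/530 nm, 20×, four fields/well). Values were normalized to 46 μM rotenone (−100%) and 0.46% DMSO (0%), in triplicate.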

PeriTox test cells = conditions: IC50 (viability/neurite area) ratio ≥3, ref Delp et al., 2018; cited from earlier work
[5] = motor neurons, active at either 24 or 48 hours, 1.56 nM to 92 μM
[6] = cortical neurons, active at either 24 or 48 hours, 1.56 nM to 92 μM
[7] = cortical and/or motor neurons, not specified, 24 or 48 hours, up to 92 μM
[8] = cortical neurons, 24 hours of treatment
[9] = cortical neurons, 48 hours of treatment

Question: Which “neurite outgrowth inhibition (activity call)” value [1, 5] does the source give for `Brc1ccc(Oc2ccc(Br)cc2Br)c(Br)c1` [2,2′,4,4′-tetrabromodiphenyl ether] here?
Answer: affected

Question: What about the “neurite outgrowth inhibition (activity call)” value ([1]; motor neurons, active at either 24 or 48 hours, 1.56 nM to 92 μM, listed as 2,2’,4,4’-tetrabromodiphenyl ether) of the same compound?
Answer: inhibited

Question: And the “neurite outgrowth inhibition (activity call)” value [2, 6]?
Answer: only affected neurite outgrowth in motor neurons

Question: With `CCCCC(CC)COC(=O)c1cc(Br)c(Br)c(Br)c1Br` (stereo not drawn) [2-ethylhexyl-2,3,4,5-tetrabromobenzoate] as the compound, how does the “neurite outgrowth inhibition in this study (activity call)” value [3, 7] read?
Answer: inhibit neurite outgrowth

Question: With `CC(C)(c1cc(Br)c(O)c(Br)c1)c1cc(Br)c(O)c(Br)c1` [3,3’,5,5’-tetrabromobisphenol A] as the compound, how does the “neurite outgrowth inhibition (activity call)” value [2, 6] read?
Answer: inhibited

Question: For `COc1cc2c(c(OC)c1OC)-c1ccc(OC)c(=O)cc1[C@@H](NC(C)=O)CC2` [Colchicine], which “neurite outgrowth inhibition (activity call)” value [1, 5] is on record?
Answer: inhibited

Question: And the “neurite outgrowth inhibition (activity call)” value [2, 6]?
Answer: inhibited

Question: With `CC/C(=C(/CC)c1ccc(O)cc1)c1ccc(O)cc1` [Diethylstilbestrol] as the compound, how does the “selective effect on neurite outgrowth” value (LUHMES) read?
Answer: selective effects

Question: Which cytotoxicity [4] does the source give for `O=C1O[C@H]([C@@H](O)CO)C(O)=C1O` [L-ascorbic acid] here?
Answer: cytotoxic

Question: And the “neurite outgrowth inhibition in this study (activity call)” value [3, 7]?
Answer: inhibitor of neurite outgrowth

Question: Which “neurite outgrowth inhibition in this study (activity call)” value [3] does the source give for `CCCCCC` [N-hexane, n-hexane] here?
Answer: not have been active

Question: With `CC(C)[C@@H]1NC(=O)[C@H](C)OC(=O)[C@@H](C(C)C)NC(=O)[C@@H](C(C)C)OC(=O)[C@H](C(C)C)NC(=O)[C@H](C)OC(=O)[C@@H](C(C)C)NC(=O)[C@@H](C(C)C)OC(=O)[C@H](C(C)C)NC(=O)[C@H](C)OC(=O)[C@@H](C(C)C)NC(=O)[C@@H](C(C)C)OC1=O` [Valinomycin] as the compound, how does the “selective effect on neurite outgrowth in this study” value ([3]; neuron type not specified) read?
Answer: selective effects

Question: And the “selective effect on neurite outgrowth” value (LUHMES)?
Answer: selective effects

Question: What about the “selective effect on neurite outgrowth” value (PeriTox test cells) of the same compound?
Answer: selective effects

Question: For `c1ccc2cc3ccccc3cc2c1` [anthracene], which “neurite outgrowth inhibition (activity call)” value [1, 5] is on record?
Answer: affected

Question: What about the “neurite outgrowth inhibition (activity call)” value [2, 6] of the same compound?
Answer: only affected neurite outgrowth in motor neurons

Question: Which “neurite outgrowth inhibition in this study (activity call)” value [3, 7] does the source give for `CN(C)c1ccc(C(=N)c2ccc(N(C)C)cc2)cc1.Cl` [auramine O] here?
Answer: inhibit neurite outgrowth

Question: With `c1ccc2c(c1)-c1cccc3c1c-2cc1ccccc13` [benzo (b) fluoranthene] as the compound, how does the “neurite outgrowth inhibition (activity call)” value [2] read?
Answer: active

Question: With `Oc1ccc(C(c2ccc(O)cc2)(C(F)(F)F)C(F)(F)F)cc1` [bisphenol AF] as the compound, how does the “neurite outgrowth inhibition (activity call)” value [2, 6] read?
Answer: inhibitory effects; also recorded: inhibited

Question: And the “neurite outgrowth inhibition in this study (activity call)” value [3, 7]?
Answer: inhibit neurite outgrowth

Question: Which “neurite outgrowth inhibition (activity call)” value [2, 8] does the source give for `CC(C)(c1ccc(O)cc1)c1ccc(O)cc1` [bisphenol A] here?
Answer: not active

Question: And the “neurite outgrowth inhibition (activity call)” value [2, 9]?
Answer: active; also recorded: inhibitory effects

Question: Which “neurite outgrowth inhibition (activity call)” value [1] does the source give for `Cn1c(=O)c2c(ncn2C)n(C)c1=O` [caffeine] here?
Answer: inhibited; also recorded: affected

Question: And the “neurite outgrowth inhibition (activity call)” value [2]?
Answer: only affected neurite outgrowth in motor neurons

Question: What about the “neurite outgrowth inhibition in this study (activity call)” value [3, 7] of the same compound?
Answer: inhibit neurite outgrowth

Question: For `CC1(C)[C@H](C(=O)O[C@H](C#N)c2cccc(Oc3ccccc3)c2)[C@@H]1C=C(Br)Br` [deltamethrin], which “neurite outgrowth inhibition (activity call)” value [2, 8] is on record?
Answer: not active

Question: And the “neurite outgrowth inhibition (activity call)” value [2, 9]?
Answer: active; also recorded: inhibitory effects

Question: With `C[C@]12CC[C@@H]3c4ccc(O)cc4CC[C@H]3[C@@H]1CC[C@@H]2O` [estradiol] as the compound, how does the “neurite outgrowth inhibition in this study (activity call)” value [3, 7] read?
Answer: inhibit neurite outgrowth

Question: With `CCCCC(CC)COP(=O)(Oc1ccccc1)Oc1ccccc1` (stereo not drawn) [ethylhexyl diphenyl phosphate, 2-ethylhexyl diphenyl phosphate] as the compound, how does the “neurite outgrowth inhibition (activity call)” value [2, 8] read?
Answer: active

Question: For `CC(=O)[O-].CC(=O)[O-].O.O.O.[Pb+2]` [lead (II) acetate trihydrate], which “neurite outgrowth inhibition in this study (activity call)” value [3, 7] is on record?
Answer: inhibit neurite outgrowth

Question: With `[CH3][Hg][Cl]` [methyl mercuric (II) chloride] as the compound, how does the “neurite outgrowth inhibition (activity call)” value [1, 5] read?
Answer: inhibited

Question: What about the “neurite outgrowth inhibition (activity call)” value [2, 6] of the same compound?
Answer: inhibited

Question: With `CCOP(=S)(OCC)Oc1ccc([N+](=O)[O-])cc1` [parathion] as the compound, how does the “neurite outgrowth inhibition (activity call)” value [2, 6] read?
Answer: inhibitory effects; also recorded: inhibited

Question: With `CCC1(c2ccccc2)C(=O)NC(=O)NC1=O` [phenobarbital] as the compound, how does the “neurite outgrowth inhibition in this study (activity call)” value [3, 7] read?
Answer: not be active

Question: With `C=C(C)[C@H]1Cc2c(ccc3c2O[C@@H]2COc4cc(OC)c(OC)cc4[C@@H]2C3=O)O1` [rotenone] as the compound, how does the “neurite outgrowth inhibition (activity call)” value [1, 5] read?
Answer: inhibited neurite outgrowth in a concentration dependent manner

Question: What about the “neurite outgrowth inhibition (activity call)” value [2, 6] of the same compound?
Answer: inhibited neurite outgrowth in a concentration dependent manner

Question: And the “selective effect on neurite outgrowth” value (LUHMES)?
Answer: selective effects

Question: With `CC(C)(C)C(O)(CCc1ccc(Cl)cc1)Cn1cncn1` (stereo not drawn) [tebuconazole] as the compound, how does the “neurite outgrowth inhibition (activity call)” value [2, 8] read?
Answer: not active

Question: And the “neurite outgrowth inhibition (activity call)” value [2, 9]?
Answer: active; also recorded: inhibitory effects
